Reference: ChEMBL document CHEMBL4130549, “Synthesis and bioactivities study of new antibacterial peptide mimics: The dialkyl cationic amphiphiles” (Eur J Med Chem, 2018)
The source made the active and inactive calls. No cut-off for these calls is given here.

Experiments:
[1] = tested on: Klebsiella pneumoniae; assay: Antibacterial activity against carbapenemase-producing Klebsiella pneumoniae after 16 to 20 hrs by broth microdilution method; type: functional
How it was run: (§1)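 Broth microdilution per CLSI in cation-adjusted Mueller-Hinton broth; 4-6 h cultures (~10⁸ CFU/mL) diluted to ~10⁶ CFU/mL and mixed 1:1 with twofold dilutions of water-dissolved compound (256 to 0.5 µg/mL). Incubated 16-20 h at 37 °C; MIC read visually. Each concentration run in duplicate, whole experiment repeated at least twice. MRSA, KPC and NDM-1 strains were clinical isolates.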

[2] = Hemolytic activity in sheep RBC after 1 hr; type: ADME, cell-based, Ovis aries, Erythrocyte; conditions: sheep red blood cells (erythrocytes)
How it was run: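 Sheep RBCs suspended at 5% in PBS; 150 µL added to 50 µL compound dilutions (5120 to 10 µg/mL series). Incubated 1 h at 37 °C, then centrifuged; supernatant absorbance read at 540 nm. Lysis (%) = (A−A0)/(Atotal−A0)×100, with untreated 5% RBC as A0 and 0.1% Triton X-100 as total.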

[3] = tested on: Staphylococcus aureus; assay: Antibacterial activity against methicillin-resistant Staphylococcus aureus isolate M3 after 16 to 20 hrs by broth microdilution method; type: functional
How it was run: (§2)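 CLSI broth microdilution in cation-adjusted Mueller-Hinton broth. A 4-6 h culture was diluted to about 10⁶ CFU/mL and mixed 1:1 with twofold compound dilutions (256–0.5 µg/mL before mixing) prepared from aqueous stocks. Plates were incubated at 37 °C for 16-20 h. Each concentration was tested in duplicate, and the experiment was repeated at least twice.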

[4] = tested on: Staphylococcus aureus; assay: Antibacterial activity against methicillin-resistant Staphylococcus aureus isolate M7 after 16 to 20 hrs by broth microdilution method; type: functional; how it was run: as §2
[5] = tested on: Staphylococcus aureus; assay: Antibacterial activity against methicillin-resistant Staphylococcus aureus isolate M8 after 16 to 20 hrs by broth microdilution method; type: functional; how it was run: as §2
[6] = tested on: Staphylococcus aureus; assay: Antibacterial activity against methicillin-resistant Staphylococcus aureus isolate M9 after 16 to 20 hrs by broth microdilution method; type: functional; how it was run: as §2
[7] = tested on: Klebsiella pneumoniae; assay: Antibacterial activity against carbapenemase-producing Klebsiella pneumoniae isolate K1 after 16 to 20 hrs by broth microdilution method; type: functional; how it was run: as §1
[8] = tested on: Klebsiella pneumoniae; assay: Antibacterial activity against carbapenemase-producing Klebsiella pneumoniae isolate K2 after 16 to 20 hrs by broth microdilution method; type: functional; how it was run: as §1
[9] = tested on: Klebsiella pneumoniae; assay: Antibacterial activity against carbapenemase-producing Klebsiella pneumoniae isolate K4 after 16 to 20 hrs by broth microdilution method; type: functional; how it was run: as §1
[10] = tested on: Klebsiella pneumoniae; assay: Antibacterial activity against carbapenemase-producing Klebsiella pneumoniae isolate K8 after 16 to 20 hrs by broth microdilution method; type: functional; how it was run: as §1
[11] = tested on: Enterobacteriaceae; assay: Antibacterial activity against NDM-1-producing Enterobacteriaceae isolate N4 after 16 to 20 hrs by broth microdilution method; type: functional; how it was run: as §1
[12] = tested on: Staphylococcus aureus; assay: Bactericidal activity against methicillin-resistant Staphylococcus aureus after 20 to 24 hrs in presence of 50% blood by broth microdilution method; type: functional, organism-based
How it was run: (§3)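 MRSA at 10⁵ CFU/mL in 50% Mueller-Hinton broth plus 50% sheep serum, plasma or defibrinated whole blood. Serum and plasma were separated by centrifugation at 3,500 rpm for 10 min. Aqueous compound dilutions (512–4 µg/mL before mixing) were combined 1:3 with the suspension and incubated 20-24 h at 37 °C. Wells were plated on Mueller-Hinton agar for a further 20-24 h; MBC was taken as no colonies.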

[13] = tested on: Staphylococcus aureus; assay: Ratio of MBC for methicillin-resistant Staphylococcus aureus in presence of 50% blood to MBC for methicillin-resistant Staphylococcus aureus; type: functional; how it was run: as §3
[14] = tested on: Escherichia coli; assay: Induction of cytoplasmic membrane depolarization in Escherichia coli ATCC 25922 at 20 ug/ml measured every 2 mins for 12 mins by diSC35 staining based fluorescence assay; type: functional, organism-based
How it was run: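 Mid-log cells (4–6 h) pelleted, washed and resuspended (~10^8 CFU/mL) in PBS for S. aureus, or in 5 mM HEPES, 5 mM glucose and 100 mM KCl (1:1:1) for E. coli. Preloaded with diSC35 (10 µM, 50 µL), 30 min for S. aureus and 40 min plus EDTA (200 µM, 50 µL) for E. coli. Baseline read 8 min (ex 622/em 670 nm), then compound added to 20 µg/mL final and read every 2 min for 12 min. Water control.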

[15] = tested on: Escherichia coli; assay: Induction of inner membrane permeabilization in Escherichia coli ATCC 25922 at 20 ug/ml measured every 2 mins for 12 mins by propidium iodide staining based fluorescence assay; type: functional, organism-based
How it was run: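 Mid-log cells (~10^8 CFU/mL) pre-incubated with propidium iodide (10 µM, 50 µL), 30 min for S. aureus and 40 min for E. coli. Fluorescence (ex 535/em 617 nm) read for 8 min, then compound added to 20 µg/mL final and monitored every 2 min for 12 min. Water-treated control.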

[16] = tested on: Escherichia coli; assay: Induction of outer membrane permeabilization in Escherichia coli ATCC 25922 at 20 ug/ml measured every 2 mins for 12 mins by NPN staining based fluorescence assay; type: functional, organism-based
How it was run: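 Mid-log E. coli (~10^8 CFU/mL) in black plates pre-incubated about 40 min with NPN (10 µM, 50 µL). Baseline read 8 min (ex 350/em 420 nm), then compound added to 20 µg/mL final and fluorescence followed every 2 min for 12 min. Water-treated control.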

[17] = tested on: HeLa; assay: Cytotoxicity against human HeLa cells assessed as altered morphology at 1 to 2 times MIC after 24 hrs by optical microscopic method; type: cell-based
How it was run: (§4)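 HeLa cells kept in DMEM with 10% FBS at 37 °C and 5% CO2, seeded in 12-well plates and left to adhere overnight. Cells then exposed 24 h to 1, 2, 4, 8 and 16 µg/mL, with 0.1% Triton X-100 as positive control and untreated wells as negative control. Cells washed with PBS, imaged for morphology, and stained 15 min at 37 °C with 2 µM calcein AM plus 4.5 µM PI for live/dead fluorescence.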

[18] = tested on: HeLa; assay: Cytotoxicity against human HeLa cells at 1 to 2 times MIC after 24 hrs by calcein AM/propidium iodide staining based fluorescence microscopic method; type: cell-based; how it was run: as §4
[19] = tested on: Staphylococcus aureus; assay: Antibiofilm activity against Staphylococcus aureus ATCC 29213 assessed as bacterial cell viability in biofilm at 2 ug/ml after 24 hrs (reference value: 21.9 log10CFU/ml); type: functional
How it was run: (§5)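 Mid-log cells at ~10⁵ CFU/mL grown stationary in 96-well plates (S. aureus in MHB for 24 h; E. coli in M9 with 0.02% casamino acids and 0.5% glycerol for 72 h). After washing, biofilms exposed 24 h at 37 °C to 2-128 µg/mL; detached with trypsin-EDTA, serially plated, viability given as log10 CFU/well against an untreated control.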

[20] = tested on: Staphylococcus aureus; assay: Antibiofilm activity against Staphylococcus aureus ATCC 29213 assessed as bacterial cell viability in biofilm at 8 ug/ml after 24 hrs (reference value: 21.9 log10CFU/ml); type: functional; how it was run: as §5
[21] = tested on: Staphylococcus aureus; assay: Antibiofilm activity against Staphylococcus aureus ATCC 29213 assessed as bacterial cell viability in biofilm at 64 ug/ml after 24 hrs (reference value: 21.9 log10CFU/ml); type: functional; how it was run: as §5
[22] = tested on: Escherichia coli; assay: Antibiofilm activity against Escherichia coli ATCC 25922 assessed as bacterial cell viability in biofilm at 2 ug/ml after 24 hrs (reference value: 25.9 log10CFU/ml); type: functional; how it was run: as §5

| Compound | MIC [1] [µg/mL] | HC50 at 1 h [2] [µg/mL] | MIC [3] [µg/mL] | MIC [4] [µg/mL] | MIC [5] [µg/mL] | MIC [6] [µg/mL] | MIC [7] [µg/mL] | MIC [8] [µg/mL] | MIC [9] [µg/mL] | MIC [10] [µg/mL] | MIC [11] [µg/mL] | Activity [12] | Ratio [13] | Activity [14] | Activity [15] | Activity [16] | Activity [17] | Activity [18] | also measured |
| --- | --- | --- | --- | --- | --- | --- | --- | --- | --- | --- | --- | --- | --- | --- | --- | --- | --- | --- | --- |
| CCCCCCCCCN(CCCCCCCCC)C(=O)[C@@H](N)CCCN=C(N)N.Cl.Cl.Cl | 4 | 119 | 1 | 2 | 2 | 2 | 4 | 4 | 2 | 4 | 4 | inactive | 8 - 16 | Active | Active | Active | Non-Toxic | Non-Toxic |  |
| CCCCCCCCCN(CCCCCCCCC)C(=O)[C@@H](N)CCCCN.Cl.Cl | 2 | 133 | 1 | 1 | 1 | 1 | 2 | 2 | 2 | 2 | 2 | inactive | 8 - 16 | Active | Active | Active | Non-Toxic | Non-Toxic | Activity [19]: 19.9 log10CFU; Activity [20]: 11.9 log10CFU; Activity [21]: 7.9 log10CFU; Activity [22]: 24.7 log10CFU |
| CCCCCCCCCCN(CCCCCCCCCC)C(=O)[C@@H](N)CCCCN.Cl.Cl | 2 | 98 | 2 | 1 | 1 | 1 | 4 | 4 | 4 | 2 | 4 | inactive | 8 - 16 | Active | Active | Active |  |  |  |
| CCCCCCCCN(CCCCCCCC)C(=O)[C@@H](N)CCCCN.Cl.Cl | 1 | 225 | 1 | 0.5 | 1 | 1 | 2 | 2 | 2 | 1 | 8 | inactive | 8 - 16 | Active | Active | Active |  |  |  |
| CCCCCCCCCCN(CCCCCCCCCC)C(=O)[C@@H](N)CCCN=C(N)N.Cl.Cl.Cl | 4 | 87 | 2 | 2 | 2 | 2 | 4 | 4 | 4 | 4 | 4 | inactive | 8 - 16 | Active | Active | Active |  |  |  |
| CCCCCCCCN(CCCCCCCC)C(=O)[C@@H](N)CCCN=C(N)N.Cl.Cl.Cl | 4 | 124 | 0.5 | 0.5 | 1 | 1 | 8 | 4 | 4 | 4 | 8 | inactive | 8 - 16 | Active | Active | Active |  |  |  |
